# CSC inhib – cancer stem cell viability inhibitors, primary screen, luminescence; cancer stem cell-like cells viability; inhibition, % at 7.5 µM; hit rate 1.1% among 300,000; AID 2717, 2010; in the data active = inhibition above about 75%; inconclusive = no clear call, values can overlap the other calls; tested in HMLE shEcad cells
# UPR XBP1 act – activators of adaptive XBP1 UPR arm, primary screen, cell-based, CHO-XBP1 luciferase reporter, luminescence, uHTS; hit rate 0.33% among 330,000; activation, % at 20 µM; IRE1-XBP1 UPR activation; percent of tunicamycin response, DMSO as zero;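 active = versus positive control, 20 µM dose yields 30% or more activation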;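 also: 100% = tunicamycin at 10 µg/mL and 0% = DMSO only wells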
#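 Material: CHO-XBP1 cells stably carrying IRE1-XBP1-driven luciferase reporter / Amount: 1000 cells per well / Compound: 20 µM, 1% DMSO / Times: 6 h treatment, 37 °C / Detection: luciferase luminescence / Measure: % activation of reporter signal versus tunicamycin and DMSO controls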
# UPR CHOP act – activators of apoptotic CHOP UPR arm, primary screen, cell-based, CHO-CHOP luciferase reporter, luminescence, uHTS | UPR activation; percent of tunicamycin response over DMSO baseline | activation, % at 10 µM | hit rate 0.34% among 330,000 | AID 449763, 2010;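 active = at 10 µM dose, activation of 40% or more, normalized to positive control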;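 also: 100% = tunicamycin at 10 µg/mL and 0% = DMSO alone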
#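 Evaluation: % reporter activation, DMSO baseline versus tunicamycin full activation; System: CHO-CHOP luciferase reporter cell line; Input: 500 cells/well; Incubation: 6 h compound treatment, 37 °C; Measured by: Steady-Glo luciferase luminescence; Dosing: one dose, 10 µM in 0.5% DMSO; Buffer or medium: F12 medium, 10% FBS; Benchmarks: positive tunicamycin 10 µg/mL, negative DMSO alone.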
# T cruzi repl – inhibitors of intracellular T. cruzi growth, primary screen, luminescence, NIH3T3 host cells; T. cruzi beta-gal in NIH3T3, 90 h; inhibition, % (no concentration beside the values); hit rate 1.4% among 300,000; AID 1885, 2009;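 active = mean inhibition across valid replicates above about 55%, limit read from the data; inconclusive = mean below that limit but half or more replicates reach it; inactive = mean below it, under half of replicates reach it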;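 also: signal also drops with host cell toxicity which is not excluded here; 0% = plate median of DMSO wells and 100% = zero luminescence signal; higher percent means less beta-gal luminescence so fewer parasites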
#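 compound dosing = single 50 nL compound addition per well in DMSO | material = NIH/3T3 host cells with β-galactosidase reporter T. cruzi | input = 5,000 host fibroblasts per well | timing = ≥90 h infection period, 3 h prior cell attachment | read-out basis = percent inhibition of parasite-derived β-gal signal | detection = GalScreen β-gal luminescence, detergent lysis, 60 min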
# Beta apoptosis – inhibitors of cytokine-induced beta cell apoptosis, primary screen, luminescence | protection from apoptosis, % (concentration not given with the values) | hit rate 0.8% among 300,000 | INS-1E cytokine-induced death, ATP luminescence, 48 h; percent of positive-control rescue, neutral wells zero;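 active = Every replicate reaches about 75%, or at least half do and their mean reaches it too, limit read from the data; inconclusive = At least half of replicates reach the limit but their mean does not; inactive = Under half of replicates reach the limit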;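 also: 0% = cytokine-treated negative control wells and 100% = positive control rescue; higher means more ATP so stronger rescue from cytokine killing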
# Mdm2 MdmX PPI – inhibitors of human Mdm2-MdmX association, primary screen, cell-based, luminescence, split luciferase, SaOS-2, uHTS; SaOS-2 split-luciferase Mdm2/MdmX complementation; hit rate 3% among 330,000; inhibition, % at 8 µM; Protein Mdm4 (Homo sapiens) + E3 ubiquitin-protein ligase Mdm2 (Homo sapiens), …;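 active = inhibition of at least 50% at 8 µM in the primary screen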
# Mdm2 MdmX conf – Mdm2-MdmX complex disruptors, retested hits, confirmation, luminescence, single concentration | shares compounds with Mdm2 MdmX PPI | Mdm2-MdmX binding, luminescent assay | hit rate 55% among 10,000 | inhibition, % at 8 µM | AID 489028, 2010; in the data active = inhibition above about 40%
# FLuc counter – full-length luciferase signal inhibition, confirmation, counter-screen for Mdm2/MdmX interaction inhibitor project, cell-based, single concentration, SaOS-2 | SaOS-2 full-length luciferase counterscreen, luminescence | shares compounds with Mdm2 MdmX PPI | inhibition, % at 8 µM | hit rate 77% among 6,200;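 active = mean inhibition at 8 µM reaching about 37%, which flags the compound as non-specific, limit read from the data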;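 also: p53-null SaOS-2 cells with luciferase driven by a doxycycline-inducible promoter; compound on cells about two nights before reading with doxycycline added after day one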
# * hit, by the source's call; ? = inconclusive; / = no result given; ! = not confirmed by another sample. Rows were chosen to be rich in hits. Some 5% of all compounds tested hit in one or more screens of this group.
SMILES,CSC inhib,UPR XBP1 act,UPR CHOP act,T cruzi repl,Beta apoptosis,Mdm2 MdmX PPI,Mdm2 MdmX conf,FLuc counter
Cc1ccc(C)c(NC(=S)NC(NC(=O)/C=C/c2ccccc2)C(Cl)(Cl)Cl)c1 (stereo not drawn),31,14,24,18,32,81*,74*,31
CCc1nccn1C(=O)c1cnn2c(C(F)F)cc(-c3ccc(C)cc3)nc12,38,1,39,17,-33,61*,19,/
O=[N+]([O-])c1ccc(NC(=S)NCCc2ccc(Cl)cc2)cc1,196*,-8,-1,53,87*,93*,81*,46*
CCCCn1nc(C(=O)Nc2ccc3c(c2)OCCO3)c2ccccc2c1=O,/,2,1,/,16,58*,38,/
COc1ccc2sc(N(CCCN(C)C)C(=O)c3nc4ccccc4s3)nc2c1,-14,-1,3,43,9,3,/,/
CCOc1cc(NC(=O)C2CC2)c(OCC)cc1NC(=O)c1ccccc1OCC,40,-2,3,17,31,36,/,/
CCOC(=O)c1c(NC(=O)COC(=O)c2ccc(C)s2)sc2c1CC(C)(C)NC2(C)C,4,10,1,9,-10,30,/,/
COc1cccc(CN(C)C(=O)c2cc(-c3ccc(OC)c(OC)c3)nc3ccccc23)c1,28,-4,0,3,6,55*,32,/
O=C(COc1ccc(Br)cc1)N1CCNC1=O,/,0,0,-29,/,14,/,/
CCOC(=O)C1=C(COCCN)NC(C)=C(C(=O)OC)C1c1ccccc1Cl (stereo not drawn),11,-2,15,46,-3,62*!,21,/
Cc1ccc2nc(N(CCN(C)C)C(=O)/C=C/c3cccs3)sc2c1,-14,0,2,41,10,32,/,/
Cc1cc(C)cc(N=Cc2c(O)c3ccccc3oc2=O)c1,-4,29,10,-22,-4,12,/,/
C/C(=N\Nc1ccc(Cl)cc1)c1c(O)cc(C)oc1=O,53,2,9,19,-5,-14,/,/
C=CCn1c(SCC(=O)Nc2cc(C)on2)nc2sc(C)c(C)c2c1=O,-8,2,0,17,4,51*,19,/
COc1ccccc1C(=O)NC(=Nc1nc2ccccc2o1)NC(=O)c1ccccc1OC,18,-5,-5,71*,26,88*,55*,88*
C[C@@H]1C[C@@H]2OC(=O)[C@]3(C)[C@H]2[C@@H](OC3(C)O)[C@]2(C)C(=O)C=C[C@H]12 (stereo partly drawn),9,1,3,3,-6,-30,/,/
Cc1ccc(NC(=O)CN2C(=O)NC3(CCCCC3)C2=O)cc1S(=O)(=O)N1CCOCC1,/,1,-1,/,-22,-36,/,/
Cc1nc2c(-c3ccc(F)cc3)cnn2c(N)c1-c1ccc(F)cc1,21,6,5,32,5,61*,47*,144*
Cc1cc2oc3cc(NCCC4CCCN4C)ccc3c(=O)c2cc1C (stereo not drawn),103*,5,2,39,11,82*,-31,/
